HTR2A ag: activates the mouse 5-HT2A serotonin receptor. 360,000 tested, 0.66% active. CHO-K1 mHTR2A beta-arrestin complementation, luminescence; percent of 30 µM serotonin response. AID 624169. activation, % at 7.6 µM. P35363;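 active = activation above a run cutoff, the mean activation of all tested compounds plus 3 SD, cut at about 14% in these data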;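 note: 0% = plate median of compound wells and 100% = 30 µM serotonin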
MC4R antagonist: blocks human MC4R cAMP signaling | MC4R-expressing cells, MTII-stimulated cAMP, LANCE TR-FRET | inhibition, % at 6.5 µM | 360,000 tested, 0.48% active;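 active = inhibition above its plate's cutoff, the mean of tested wells on that plate plus 3 SD, cut at about 29% in these data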;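 note: 0% = Melanotan II alone and 100% = Melanotan II plus saturating MCL0020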
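Material: U2OS-MC4R stable cell line | Reagent: Melanotan II challenge after compound preincubation | Doses: One concentration, 6.5 µM nominal | Incubation: 30-min compound preincubation, 1-h Melanotan II challenge, 1-h detection, room temperature | Signal: TR-FRET cAMP assay | Replicates: One well per compound, no replicates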
EBI2 antag: antagonists of human EBI2 receptor. inhibition, % at 5 µM. P32249. 360,000 tested, 0.81% active. EBI2 beta-arrestin recruitment, luminescence, 7a,25-OHC stimulated; in the data active = inhibition above about 38%;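 note: enzyme fragment complementation signal reports receptor beta-arrestin coupling in cells; 0% = agonist plus DMSO wells and 100% = wells without agonist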
Target sequence (P32249 whole entry, looked up, the tested form may be a part): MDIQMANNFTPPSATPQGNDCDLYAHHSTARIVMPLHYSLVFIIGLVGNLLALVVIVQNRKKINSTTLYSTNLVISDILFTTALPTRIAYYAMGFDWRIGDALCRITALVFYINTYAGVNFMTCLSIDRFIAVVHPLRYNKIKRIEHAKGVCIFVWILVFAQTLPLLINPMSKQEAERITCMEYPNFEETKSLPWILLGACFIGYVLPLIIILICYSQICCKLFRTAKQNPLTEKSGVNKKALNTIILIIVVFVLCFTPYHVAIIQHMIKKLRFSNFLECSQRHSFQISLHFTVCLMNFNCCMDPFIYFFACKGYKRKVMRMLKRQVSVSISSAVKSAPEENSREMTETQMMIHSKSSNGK
MC4R barr agon: activates human MC4R beta-arrestin recruitment | P32245 | U2OS MC4R beta-arrestin complementation, luminescence; percent of melanotan II response, DMSO zero | activation, % at 8.9 µM | 360,000 tested, 0.98% active | AID 540308;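 active = activation above a per-plate cutoff, the mean activation of sample wells on that plate plus 3 SD, cut at about 8% in these data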
* hit, by the source's call; / = no result shown; ! = not active in a repeat. A selection: hits, their analogues and other compounds. The true share with any hit is near 2.8%.

SMILES	HTR2A ag	MC4R antagonist	EBI2 antag	MC4R barr agon
Cc1ccccc1OCC(=O)Nc1cccc(Cl)c1C	-8.1	3.8	9.8	8.6*
CC1=C(C(=O)Nc2ccccc2)C(c2ccc(C)cc2)N=C(Nc2nc3ccccc3o2)N1 (stereo not given)	-5.8	-5.4	15.1	9.9*
CN(C)S(=O)(=O)c1ccc(C(=O)Nc2ccc3c(c2)CCC3)cc1	0.3	0.9	56.0*	-1.1
CCOc1ccc2nc(SCC(=O)c3ccc(O)cc3O)sc2c1	-1.8	-6.1	-2.5	8.5*
COC(=O)c1[nH]c2ccccc2c1NC(=O)/C=C/c1ccc2c(c1)OCO2	2.2	-3.7	10.5	8.4*
CCc1cccc(C)c1NC(=O)CCCC(=O)O	-1.2	-3.1	-6.0	0.7
COc1ccc(CCNC(=O)CSc2ccc3ccccc3c2)cc1OC	-4.9	11.4	30.2	0.7
CCC[C@@H]1C[C@@H](C(=O)NC(C(C)Cl)[C@H]2O[C@H](SC)[C@H](O)[C@@H](O)[C@H]2O)N(C)C1 (stereo not given in full)	39.8*	15.8	-5.8	0.6
CCSc1nnc(-c2ccc(C)cc2)c2ccccc12	3.3	8.7	6.0	0.5
COC(=O)C1=CN(c2ccc(Oc3ccccc3)cc2)C(N)=C(C#N)C1c1ccccc1 (stereo not given)	-2.4	/	5.2	/
CC(C)COC(=O)NC1c2ccccc2Oc2ccccc21	1.5	11.6	9.0	10.2*
O=C(NN=Cc1ccccc1Cl)c1cccc2ccccc12	-4.7	7.4	-10.6	-0.1
CN(C)C(=O)c1cccc(-c2cnc3c(NC=O)cc(-c4ccccc4N(C)C)cn23)c1	1.2	-33.3	-3.5	9.2*
CCC1(C)CC(C#N)(C#N)C(=O)NC1=O (stereo not given)	-2.0	/	2.8	/
CC(C)C1C(C#N)=C(N)Oc2n[nH]c(-c3ccc4ccccc4c3)c21 (stereo not given)	-7.7	-13.6	29.4	9.4*
CC(C)(C)NC(=O)C1(C)CCC(=O)N1CC(F)(F)F (stereo not given)	-0.2	/	2.9	/
CCCC(C)NNC(=O)c1cc2ccccc2[nH]1 (stereo not given)	1.5	7.0	-2.4	-1.9
O=C(Cn1c(=O)oc2cc(S(=O)(=O)N3CCCC3)ccc21)Nc1ccccn1	-2.9	11.3	4.6	-0.5
CCCCS(=O)(=O)/C=C\C=C/S(=O)(=O)CCCC	-4.5	13.7	50.7*	-4.2
Cc1c(Cl)cccc1NC(=O)COC(=O)CCc1nc2ccccc2n1-c1ccccc1	-3.6	14.0	8.8	8.3*
O=c1[nH]c2ccc(Cl)cc2c(-c2ccccc2)c1[N+](=O)[O-]	2.7	3.8	-0.8	9.3*
COc1cccc(-c2cnc3c(NC=O)cc(-c4ccccc4Oc4ccccc4)cn23)c1	8.0	1.0	23.6	8.8*
COc1ccccc1N/C(=N/S(=O)(=O)c1ccc(C)cc1)c1ccc(Cl)cc1	-2.3	29.7*	9.9	0.2
Cc1cn([C@H]2C[C@H](O)[C@@H](CNC(=O)CNC(=O)CN)O2)c(=O)[nH]c1=O	-1.3	7.9	-7.1	-0.9
CCCCNc1c(-c2ccc(-c3ccc(C(C)=O)cc3)c(OC)c2)nc2cnccn12	7.3	12.9	49.2*	1.0
SMILES	HTR2A ag	MC4R antagonist	EBI2 antag	MC4R barr agon
Cc1nn2c(=O)[nH]cnc2c1Cl	8.5	14.6	-14.7	0.9
COc1ccc(C(C(=O)NC2CCCCC2)N(C(=O)CCl)c2ccc(Cl)cc2)cc1 (stereo not given)	-2.5	20.4	16.3	13.2*
O=[N+]([O-])c1cc(C(F)(F)F)ccc1Sc1ccccn1	1.1	-4.8	4.9	8.6*
O=C(NCC(c1cccs1)N1CCOCC1)c1ccccc1NS(=O)(=O)c1cccc([N+](=O)[O-])c1 (stereo not given)	0.0	15.4	-3.1	0.4
COc1ccccc1-c1csc(C(C)(NC(C)=O)c2ccccc2)n1 (stereo not given)	-4.2	3.0	-2.2	0.2
O=C(NCCc1ccccc1Cl)c1cc(COc2ccc(F)cc2F)on1	-3.4	2.1	57.2*	-1.0
Cc1cc(Cl)c(S(N)(=O)=O)cc1OCC(=O)NC1CCCCC1	3.3	5.6	-9.3	-1.9
O=C(NC1CCCCC1)C(c1cccnc1)N(C(=O)CCl)c1cccc(Cl)c1 (stereo not given)	0.7	4.2	-18.6	13.2*
O=C(NCC(c1cccs1)N1CCOCC1)c1ccc(Cl)c(S(=O)(=O)N2CCOCC2)c1 (stereo not given)	7.4	3.6	-1.6	1.7
COc1ccc(-c2nn(-c3ccccc3)cc2C=O)cc1[N+](=O)[O-]	2.7	-4.3	-21.1	9.5*
Cc1cccnc1C1=NOC(Cc2ccccc2)C(=O)N1C (stereo not given)	4.5	9.2	-0.9	-0.2
CC1(C(=O)NS(=O)(=O)c2cccc(C#N)c2)CCN1C(=O)CCC1CCCC1 (stereo not given)	10.6	8.4	0.7	-0.3
Cc1cc(OCCn2cc(/C(N)=N/O)c3ccccc32)ccc1Cl	-7.2	-4.0	2.1	8.8*
C[C@@]12CCC3[C@@](CCC4[C@@]3(C)CCC[C@@]4(C)C(=O)NC3CCCCC3)(CC1=O)C2 (stereo not given in full)	4.2	-2.6	-0.5	-1.1
c1ccc2c(c1)[nH]c1c(N3CCCC3)ncnc12	2.0	1.2	-6.8	-1.8
COc1cccc(/C=C/C(=O)OCC(=O)c2ccc3c(c2)NC(=O)CO3)c1	5.7	11.3	6.1	8.5*
CN(C)S(=O)(=O)c1cccc(C(=O)Nc2ccc3c(c2)CCC3)c1	5.8	17.8	5.9	1.1
O=C(Nc1nnc(SCc2ccc(F)cc2)s1)c1cccnc1Cl	6.2	7.2	10.3	-0.5
Cc1cccc(S(=O)(=O)NC(=O)C2(C)CCN2C(=O)c2c(C)noc2C)c1 (stereo not given)	2.1	6.3	-1.6	0.0
CCCCn1nnnc1C(C1CC1)N1CCN(C/C=C/c2ccccc2)CC1 (stereo not given)	-0.5	/	14.5	/
c1ccc(Nc2nc(-c3ccccc3)ns2)cc1	7.9	-9.6	46.0*	4.7
Cc1nc(Nc2ccc(C(=O)O)cc2)nc(Nc2ccc(C(=O)O)cc2)c1[N+](=O)[O-]	-2.6	12.1	6.1	-4.7
COc1ccccc1/C=N/NC(=O)CCn1cnc2ccccc21	-2.9	3.4	6.1	-3.3
Cc1sc(NC(=O)C2CC(=O)N(Cc3ccco3)C2)nc1-c1ccccc1 (stereo not given)	7.2	7.3	-1.5	0.2
CN(C)CCN1CCN(C2CN(Cc3ccc(F)cc3)S(=O)(=O)C2)CC1 (stereo not given)	2.7	/	-7.0	/
CCCCCCCCCCS(=O)(=O)N/N=C/c1ccc(O)cc1	0.6	2.3	-9.3	9.0*
CC(=O)Nc1ccc(NC(=O)C(C)OC(=O)/C(C#N)=C/c2ccc(N(C)C)cc2)cc1 (stereo not given)	-4.1	-4.7	2.3	-4.3

Source: PubChem BioAssay
